Experimental findings from ChEMBL document CHEMBL5661979, “Pharmacological inhibition of BMK1 suppresses tumor growth through promyelocytic leukemia protein” (Cancer Cell, 2010) are described below.

Assay [1] can be described thus: Inhibition of CDK5/PRKX/PRKY in human HeLa cells lysate pre incubated for 15 mins followed by ATP acyl phosphate probe addition and measured after 10 mins by LC-MS/MS analysis. Type of assay: subcellular. The gist of the method:
(§1)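 KiNativ profiling in HeLa lysate (5 mg/mL total protein). Lysate incubated 15 min with inhibitor at 50, 10, 2, 0.8 or 0 μM. ATP or ADP acylphosphate probe then added (5 μM final) and reacted 10 min. Reaction stopped with urea and analysed by targeted MS, using up to four fragment ions per kinase peptide-probe conjugate. % inhibition taken against untreated lysate. Run in duplicate.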

Assay [2] addresses Mitogen-activated protein kinase kinase kinase 20 (Homo sapiens, UniProt Q9NYL2). Put plainly: Inhibition of ZAK in human HeLa cells lysate pre incubated for 15 mins followed by ATP acyl phosphate probe addition and measured after 10 mins by LC-MS/MS analysis. Type of assay: subcellular.
The target of assay [3] is Serine/threonine-protein kinase LATS2 (Homo sapiens, UniProt Q9NRM7). Put plainly: Inhibition of LATS2 in human HeLa cells lysate pre incubated for 15 mins followed by ADP acyl phosphate probe addition and measured after 10 mins by LC-MS/MS analysis. The format is subcellular.
Serine/threonine-protein kinase LATS2, sequence (Q9NRM7 whole entry): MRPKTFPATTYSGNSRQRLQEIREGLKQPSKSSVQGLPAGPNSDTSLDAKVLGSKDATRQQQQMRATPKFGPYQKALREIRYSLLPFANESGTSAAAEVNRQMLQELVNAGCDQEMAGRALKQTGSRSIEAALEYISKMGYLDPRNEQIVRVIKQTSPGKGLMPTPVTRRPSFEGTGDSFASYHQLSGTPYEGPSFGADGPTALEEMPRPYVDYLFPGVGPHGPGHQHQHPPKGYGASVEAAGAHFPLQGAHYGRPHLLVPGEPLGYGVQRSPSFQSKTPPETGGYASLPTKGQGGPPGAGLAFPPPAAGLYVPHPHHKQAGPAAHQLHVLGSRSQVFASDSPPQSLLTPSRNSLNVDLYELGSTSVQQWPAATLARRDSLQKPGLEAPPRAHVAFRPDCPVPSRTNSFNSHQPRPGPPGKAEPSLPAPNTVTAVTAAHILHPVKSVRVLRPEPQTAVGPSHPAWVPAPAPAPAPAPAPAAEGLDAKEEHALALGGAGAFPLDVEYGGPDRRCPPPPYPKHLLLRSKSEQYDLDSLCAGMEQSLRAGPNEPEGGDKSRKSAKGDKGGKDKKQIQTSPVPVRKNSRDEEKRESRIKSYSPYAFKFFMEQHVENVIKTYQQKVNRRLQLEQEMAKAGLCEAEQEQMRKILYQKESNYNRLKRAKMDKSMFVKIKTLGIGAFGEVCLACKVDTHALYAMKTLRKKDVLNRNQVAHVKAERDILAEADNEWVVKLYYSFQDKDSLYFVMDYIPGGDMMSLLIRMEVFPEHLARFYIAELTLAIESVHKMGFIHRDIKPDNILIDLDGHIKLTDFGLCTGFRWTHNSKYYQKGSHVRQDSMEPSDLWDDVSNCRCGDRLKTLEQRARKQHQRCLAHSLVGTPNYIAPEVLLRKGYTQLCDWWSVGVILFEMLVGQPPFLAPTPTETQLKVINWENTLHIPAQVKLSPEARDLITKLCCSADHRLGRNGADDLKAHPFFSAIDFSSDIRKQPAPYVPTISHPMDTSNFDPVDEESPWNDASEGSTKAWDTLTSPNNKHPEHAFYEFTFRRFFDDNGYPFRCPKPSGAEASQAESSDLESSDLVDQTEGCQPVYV
In assay [4] the target is Serine/threonine-protein kinase 3 (Homo sapiens, UniProt Q13188). Put plainly: Inhibition of MST2 in human HeLa cells lysate pre incubated for 15 mins followed by ADP acyl phosphate probe addition and measured after 10 mins by LC-MS/MS analysis. The format is subcellular.
Serine/threonine-protein kinase 3, sequence (Q13188 whole entry): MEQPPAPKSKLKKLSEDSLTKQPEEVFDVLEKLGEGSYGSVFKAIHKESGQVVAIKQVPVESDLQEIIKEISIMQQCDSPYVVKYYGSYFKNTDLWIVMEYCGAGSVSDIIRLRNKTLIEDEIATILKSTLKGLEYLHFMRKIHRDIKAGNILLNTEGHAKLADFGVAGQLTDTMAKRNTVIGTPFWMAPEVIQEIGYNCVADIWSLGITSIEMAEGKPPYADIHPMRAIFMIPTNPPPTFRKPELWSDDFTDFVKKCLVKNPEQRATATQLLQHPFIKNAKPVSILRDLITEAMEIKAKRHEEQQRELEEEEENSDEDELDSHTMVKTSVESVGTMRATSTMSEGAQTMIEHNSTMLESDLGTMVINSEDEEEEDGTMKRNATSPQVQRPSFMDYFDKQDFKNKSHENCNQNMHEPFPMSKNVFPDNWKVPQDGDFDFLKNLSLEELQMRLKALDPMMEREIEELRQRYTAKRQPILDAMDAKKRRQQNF
Assay [5] deals with Serine/threonine-protein kinase Nek9 (Homo sapiens, UniProt Q8TD19). Put plainly: Inhibition of NEK9 in human HeLa cells lysate pre incubated for 15 mins followed by ADP acyl phosphate probe addition and measured after 10 mins by LC-MS/MS analysis. The format is subcellular.
Serine/threonine-protein kinase Nek9, sequence (Q8TD19 whole entry): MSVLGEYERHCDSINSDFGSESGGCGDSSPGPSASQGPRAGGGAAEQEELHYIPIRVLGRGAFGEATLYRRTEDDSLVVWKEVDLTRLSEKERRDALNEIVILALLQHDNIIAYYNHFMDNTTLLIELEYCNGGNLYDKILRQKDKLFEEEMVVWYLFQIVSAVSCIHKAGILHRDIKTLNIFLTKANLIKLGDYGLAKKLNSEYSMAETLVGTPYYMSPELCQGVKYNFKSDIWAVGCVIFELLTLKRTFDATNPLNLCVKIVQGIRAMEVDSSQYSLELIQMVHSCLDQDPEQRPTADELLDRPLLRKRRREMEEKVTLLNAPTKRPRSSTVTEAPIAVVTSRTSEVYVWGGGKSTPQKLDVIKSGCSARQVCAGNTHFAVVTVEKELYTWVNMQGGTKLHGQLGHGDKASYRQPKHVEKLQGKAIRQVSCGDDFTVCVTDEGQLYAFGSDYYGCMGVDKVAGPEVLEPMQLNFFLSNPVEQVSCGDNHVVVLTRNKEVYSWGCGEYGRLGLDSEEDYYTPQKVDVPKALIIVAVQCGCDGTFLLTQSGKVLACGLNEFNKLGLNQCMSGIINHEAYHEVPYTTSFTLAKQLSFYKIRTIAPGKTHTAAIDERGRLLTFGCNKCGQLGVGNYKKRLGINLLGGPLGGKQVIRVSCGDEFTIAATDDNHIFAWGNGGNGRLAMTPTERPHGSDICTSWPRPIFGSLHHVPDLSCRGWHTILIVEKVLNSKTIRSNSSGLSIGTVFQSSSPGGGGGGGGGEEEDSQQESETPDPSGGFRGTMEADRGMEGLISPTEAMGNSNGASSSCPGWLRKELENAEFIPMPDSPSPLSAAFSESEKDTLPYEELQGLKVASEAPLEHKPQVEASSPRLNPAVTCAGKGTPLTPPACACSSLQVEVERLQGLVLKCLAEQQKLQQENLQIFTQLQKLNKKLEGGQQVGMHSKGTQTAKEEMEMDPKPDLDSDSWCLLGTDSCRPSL
Assay [6] concerns the target STE20-like serine/threonine-protein kinase (Homo sapiens, UniProt Q9H2G2). Put plainly: Inhibition of SLK in human HeLa cells lysate pre incubated for 15 mins followed by ADP acyl phosphate probe addition and measured after 10 mins by LC-MS/MS analysis. The format is subcellular.
Assay [7] concerns the target T1, Non-receptor tyrosine-protein kinase TNK1 (Homo sapiens) (UniProt Q13470).
T1 sequence (whole entry): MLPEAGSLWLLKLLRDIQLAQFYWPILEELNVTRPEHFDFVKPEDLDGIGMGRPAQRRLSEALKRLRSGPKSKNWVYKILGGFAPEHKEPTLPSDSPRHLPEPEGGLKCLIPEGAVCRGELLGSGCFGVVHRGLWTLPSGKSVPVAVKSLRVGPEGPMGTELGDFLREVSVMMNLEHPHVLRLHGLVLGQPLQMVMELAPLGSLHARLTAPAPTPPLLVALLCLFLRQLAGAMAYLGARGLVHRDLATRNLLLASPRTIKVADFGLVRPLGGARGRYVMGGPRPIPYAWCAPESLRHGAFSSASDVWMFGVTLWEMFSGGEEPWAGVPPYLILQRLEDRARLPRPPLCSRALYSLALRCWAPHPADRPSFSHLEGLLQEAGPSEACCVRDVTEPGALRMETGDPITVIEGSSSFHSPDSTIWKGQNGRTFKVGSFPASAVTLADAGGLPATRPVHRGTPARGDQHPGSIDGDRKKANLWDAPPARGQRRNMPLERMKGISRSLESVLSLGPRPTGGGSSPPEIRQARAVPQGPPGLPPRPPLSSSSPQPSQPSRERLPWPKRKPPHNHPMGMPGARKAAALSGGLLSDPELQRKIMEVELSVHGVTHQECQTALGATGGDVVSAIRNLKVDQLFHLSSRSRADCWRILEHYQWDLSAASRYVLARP
Put plainly: Inhibition of TNK1 in human HeLa cells lysate at 50 uM pre incubated for 15 mins followed by ADP acyl phosphate probe addition and measured after 10 mins by LC-MS/MS analysis relative to control. The format is subcellular. To be noted: time 25.0 min.

The target in assay [8] is T2, Phosphatidylinositol 5-phosphate 4-kinase type-2 alpha (Homo sapiens) (UniProt P48426).
T2 sequence (whole entry): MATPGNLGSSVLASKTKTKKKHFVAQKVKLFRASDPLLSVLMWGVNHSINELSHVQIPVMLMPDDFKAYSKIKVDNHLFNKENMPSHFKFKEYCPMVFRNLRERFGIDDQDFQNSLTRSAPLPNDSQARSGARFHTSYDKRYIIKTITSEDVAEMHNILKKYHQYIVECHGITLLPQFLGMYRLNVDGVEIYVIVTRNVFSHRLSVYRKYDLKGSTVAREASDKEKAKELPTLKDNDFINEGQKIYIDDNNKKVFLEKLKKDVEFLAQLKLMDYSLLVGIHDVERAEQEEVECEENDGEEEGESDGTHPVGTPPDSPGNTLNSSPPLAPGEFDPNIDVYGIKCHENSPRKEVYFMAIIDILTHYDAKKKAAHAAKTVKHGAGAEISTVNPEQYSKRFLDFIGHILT
Put plainly: Inhibition of PIP5K2A LIP site in human HeLa cells lysate at 50 uM pre incubated for 15 mins followed by ADP acyl phosphate probe addition and measured after 10 mins by LC-MS/MS analysis relative to control. Type of assay: subcellular. To be noted: time 25.0 min.

Assay [9] has as its target Serine/threonine-protein kinase/endoribonuclease IRE1 (Homo sapiens, UniProt O75460). Put plainly: Inhibition of IRE1 in human HeLa cells lysate at 50 uM pre incubated for 15 mins followed by ADP acyl phosphate probe addition and measured after 10 mins by LC-MS/MS analysis relative to control. Type of assay: subcellular. To be noted: time 25.0 min.
Assay [10] in a line: Inhibition of MST4/YSK1 in human HeLa cells lysate at 50 uM pre incubated for 15 mins followed by ADP acyl phosphate probe addition and measured after 10 mins by LC-MS/MS analysis relative to control. To be noted: 25 min, condition cancer.
Assay [11] is described as follows: Inhibition of HGK/MINK/TNIK in human HeLa cells lysate at 50 uM pre incubated for 15 mins followed by ADP acyl phosphate probe addition and measured after 10 mins by LC-MS/MS analysis relative to control. To be noted: 25 min, condition cancer.
A short description of assay [12]: Inhibition of SRPK1/2 in human HeLa cells lysate at 50 uM pre incubated for 15 mins followed by ADP acyl phosphate probe addition and measured after 10 mins by LC-MS/MS analysis relative to control. To be noted: 25 min, condition cancer.
The target in assay [13] is Cyclin-dependent kinase 2 (Homo sapiens, UniProt P24941). Put plainly: Inhibition of CDK2 in human HeLa cells lysate at 50 uM pre incubated for 15 mins followed by ATP acyl phosphate probe addition and measured after 10 mins by LC-MS/MS analysis relative to control. The format is subcellular. To be noted: time 25.0 min. The gist of the method:
as §1

For assay [14], the target named is T3, Dual specificity mitogen-activated protein kinase kinase 6 (Homo sapiens) (UniProt P52564).
T3 sequence (whole entry): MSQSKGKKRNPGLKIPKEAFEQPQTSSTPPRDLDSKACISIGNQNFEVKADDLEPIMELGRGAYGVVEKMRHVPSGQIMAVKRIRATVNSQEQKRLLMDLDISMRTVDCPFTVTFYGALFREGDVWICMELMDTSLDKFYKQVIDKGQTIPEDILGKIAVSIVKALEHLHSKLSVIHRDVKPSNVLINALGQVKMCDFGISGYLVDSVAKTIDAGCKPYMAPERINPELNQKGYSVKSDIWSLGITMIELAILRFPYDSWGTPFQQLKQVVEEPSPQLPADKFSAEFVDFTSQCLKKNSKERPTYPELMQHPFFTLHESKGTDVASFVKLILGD
Put plainly: Inhibition of MAP2K6 in human HeLa cells lysate at 10 uM pre incubated for 15 mins followed by ATP acyl phosphate probe addition and measured after 10 mins by LC-MS/MS analysis relative to control. The format is subcellular. The following applies: time 25.0 min.

Serine/threonine-protein kinase/endoribonuclease IRE1, sequence (O75460 19-977 limits assumed): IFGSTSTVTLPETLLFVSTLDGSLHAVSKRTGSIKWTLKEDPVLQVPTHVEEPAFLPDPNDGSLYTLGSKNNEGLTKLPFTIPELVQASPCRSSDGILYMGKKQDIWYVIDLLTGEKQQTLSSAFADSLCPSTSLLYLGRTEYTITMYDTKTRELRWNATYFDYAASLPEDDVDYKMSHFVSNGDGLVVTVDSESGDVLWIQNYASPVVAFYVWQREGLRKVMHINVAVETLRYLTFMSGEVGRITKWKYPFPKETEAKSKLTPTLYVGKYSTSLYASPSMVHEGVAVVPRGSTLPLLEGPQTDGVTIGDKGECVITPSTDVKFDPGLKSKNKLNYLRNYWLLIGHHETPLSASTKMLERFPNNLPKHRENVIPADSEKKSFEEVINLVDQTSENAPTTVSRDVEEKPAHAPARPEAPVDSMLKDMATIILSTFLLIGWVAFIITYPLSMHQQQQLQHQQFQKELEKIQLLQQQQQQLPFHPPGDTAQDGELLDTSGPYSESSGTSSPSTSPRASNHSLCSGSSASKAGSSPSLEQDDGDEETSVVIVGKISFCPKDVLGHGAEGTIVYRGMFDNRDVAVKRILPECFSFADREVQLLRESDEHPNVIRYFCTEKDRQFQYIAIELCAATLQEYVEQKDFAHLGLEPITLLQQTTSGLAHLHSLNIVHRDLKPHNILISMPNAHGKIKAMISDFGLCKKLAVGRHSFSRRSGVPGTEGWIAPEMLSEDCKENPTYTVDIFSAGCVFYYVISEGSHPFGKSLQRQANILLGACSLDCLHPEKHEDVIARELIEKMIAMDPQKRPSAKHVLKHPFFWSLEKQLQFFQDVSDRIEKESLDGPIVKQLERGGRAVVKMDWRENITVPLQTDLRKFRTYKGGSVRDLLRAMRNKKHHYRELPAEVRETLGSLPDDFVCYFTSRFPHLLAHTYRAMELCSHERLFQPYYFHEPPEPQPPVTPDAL
STE20-like serine/threonine-protein kinase, sequence (Q9H2G2 whole entry): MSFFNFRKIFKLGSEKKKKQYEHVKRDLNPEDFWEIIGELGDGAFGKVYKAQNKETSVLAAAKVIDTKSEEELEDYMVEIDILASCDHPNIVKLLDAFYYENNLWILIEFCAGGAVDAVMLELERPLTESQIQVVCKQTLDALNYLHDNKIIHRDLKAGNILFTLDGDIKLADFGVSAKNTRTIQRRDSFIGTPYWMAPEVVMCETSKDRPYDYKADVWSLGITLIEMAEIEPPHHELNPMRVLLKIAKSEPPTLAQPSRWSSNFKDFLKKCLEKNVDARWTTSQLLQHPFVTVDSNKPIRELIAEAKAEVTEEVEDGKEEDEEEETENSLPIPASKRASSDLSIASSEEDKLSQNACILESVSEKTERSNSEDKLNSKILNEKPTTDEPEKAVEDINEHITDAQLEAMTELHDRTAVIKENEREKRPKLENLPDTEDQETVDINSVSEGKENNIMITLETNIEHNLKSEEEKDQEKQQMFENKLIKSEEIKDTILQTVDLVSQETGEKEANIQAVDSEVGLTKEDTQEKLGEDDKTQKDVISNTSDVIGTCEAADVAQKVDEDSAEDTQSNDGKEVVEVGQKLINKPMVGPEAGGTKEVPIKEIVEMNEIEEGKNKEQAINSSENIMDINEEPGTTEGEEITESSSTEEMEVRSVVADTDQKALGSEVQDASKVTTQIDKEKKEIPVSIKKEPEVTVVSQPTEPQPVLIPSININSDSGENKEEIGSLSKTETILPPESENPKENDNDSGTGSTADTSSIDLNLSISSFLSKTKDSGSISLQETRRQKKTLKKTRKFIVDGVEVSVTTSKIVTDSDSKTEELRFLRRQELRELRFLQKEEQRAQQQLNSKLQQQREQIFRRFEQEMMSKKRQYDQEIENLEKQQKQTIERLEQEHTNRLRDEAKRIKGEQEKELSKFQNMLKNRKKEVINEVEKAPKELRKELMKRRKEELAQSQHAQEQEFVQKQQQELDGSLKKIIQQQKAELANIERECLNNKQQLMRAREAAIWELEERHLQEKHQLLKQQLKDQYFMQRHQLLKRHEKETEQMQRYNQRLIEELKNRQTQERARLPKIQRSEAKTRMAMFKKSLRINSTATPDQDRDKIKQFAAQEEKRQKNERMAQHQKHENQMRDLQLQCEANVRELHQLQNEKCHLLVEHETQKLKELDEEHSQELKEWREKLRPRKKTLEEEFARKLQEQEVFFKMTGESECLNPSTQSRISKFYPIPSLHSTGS

Usually IC50 stands for the point on the concentration scale where inhibition reaches its midpoint. A higher IC50 goes with weaker potency. A word on the inhibition: it is the relative decrease from the control value, in per cent. Turning to `CCOc1cc(N2CCC(O)CC2)ccc1Nc1ncc2c(n1)N(C)c1ccccc1C(=O)N2C`, the IC50 in assay [1], in [2], in [3], in [4], in [5] and in [6] was above 50 µM throughout. Further, the inhibition is 82.2% in assay [7]; 15.1% in assay [8]; 6.2% in [9]; -1.9% in [13]; -9% in assay [14]. Besides, the inhibition at 50 µM was -14.3% in [10], -31.5% in assay [11] and -53.5% in assay [12].
